# Assays:
# A549 = test: Cytotoxicity against human A549 cells assessed as growth inhibition after 48 hrs by resazurin assay; assay type: functional, cell-based; conditions: A549, 48 h
# Outline: (§1)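 Human lung carcinoma A549, colon adenocarcinoma DLD-1 and normal skin fibroblast WS1 cells were tested by resazurin reduction, following an earlier-published protocol. Values are IC50, the concentration inhibiting 50% of cell growth. Etoposide served as the positive control.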
# [1] = Cytotoxicity against human WS1 cells assessed as growth inhibition after 48 hrs by resazurin assay; assay type: cell-based; conditions: WS1, 48 h; outline: as §1
# [2] = Cytotoxicity against human DLD1 cells assessed as growth inhibition after 48 hrs by resazurin assay; assay type: functional, cell-based; conditions: DLD-1, 48 h; outline: as §1
Compound,IC50 (A549) [µM],IC50 [1] [µM],IC50 [2] [µM]
C=C(C)[C@@H]1CC=C2[C@@H](CC[C@]23C(=C)CC[C@@]3(C)[C@H](C)CC(=O)[C@H]2CC(CCC=C(C)C)=CC[C@]2(C)C(=O)O)[C@@]1(C)CCC(=O)OC,7.2,> 10,> 10
C=C(C)[C@@H]1CC=C2[C@@H](CC[C@]23C(=C)CC[C@@]3(C)[C@H](C)CC(=O)[C@H]2CC(CCC=C(C)C)=CC[C@]2(C)C(=O)O)[C@@]1(C)CCC(=O)O,> 10,> 10,> 10
C=C(C)[C@@H]1C=CC2=C3CC[C@@](C)([C@H](C)CC(=O)[C@@H]4CC(CCC=C(C)C)=CC[C@@]4(C)C(=O)O)[C@]3(C)CC[C@H]2[C@@]1(C)CCC(=O)O,> 10,> 10,> 10
C=C(C)[C@@H]1C=CC2=C3CC[C@@](C)([C@H](C)CC(=O)[C@@H]4CC=C(CCC=C(C)C)C[C@@]4(C)C(=O)O)[C@]3(C)CC[C@H]2[C@@]1(C)CCC(=O)OC,6.7,> 10,> 10
C=C(C)[C@@H]1CC=C2[C@@H](CC[C@]23C(=C)CC[C@@]3(C)[C@H](C)CC(=O)[C@@H]2CC(CCC=C(C)C)=CC[C@@]2(C)C(=O)O)[C@@]1(C)CCC(=O)O,> 10,> 10,> 10
C=C(C)[C@@H]1CC=C2[C@@H](CC[C@]3(C)[C@@H]([C@H](C)CC(=O)[C@@H]4CC=C(CCC=C(C)C)C[C@@]4(C)C(=O)O)CC[C@@]23C)[C@@]1(C)CCC(=O)O,> 10,> 10,> 10
C=C(C)[C@@H]1C=CC2=C3CC[C@@](C)([C@H](C)CC(=O)[C@H]4CC(CCC=C(C)C)=CC[C@]4(C)C(=O)O)[C@]3(C)CC[C@H]2[C@@]1(C)CCC(=O)O,9,> 10,> 10
C=C(C)[C@@H]1C=CC2=C3CC[C@@](C)([C@H](C)CC(=O)[C@@H]4CC=C(CCC=C(C)C)C[C@@]4(C)C(=O)O)[C@]3(C)CC[C@H]2[C@@]1(C)CCC(=O)O,10,> 10,> 10
C=C(C)[C@@H]1C=CC2=C3CC[C@@](C)([C@H](C)CC(=O)[C@H]4CC=C(CCC=C(C)C)C[C@]4(C)C(=O)O)[C@]3(C)CC[C@H]2[C@@]1(C)CCC(=O)O,> 10,> 10,> 10
COc1cc([C@@H]2c3cc4c(cc3[C@@H](O[C@@H]3O[C@@H]5CO[C@@H](C)O[C@H]5[C@H](O)[C@H]3O)[C@H]3COC(=O)[C@H]23)OCO4)cc(OC)c1O [ETOPOSIDE],1.7,> 10,2

# From ChEMBL document CHEMBL3758111, “DFT Calculations and ROESY NMR Data for the Diastereochemical Characterization of Cytotoxic Tetraterpenoids from the Oleoresin of Abies balsamea” (J Nat Prod, 2015)
